Reference: ChEMBL document CHEMBL4334465, “SAR Studies on Aromatic Acylhydrazone-Based Inhibitors of Fungal Sphingolipid Synthesis as Next-Generation Antifungal Agents” (J Med Chem, 2019)
Converted amounts (≈) assume the structure as drawn. The source made the active and inactive calls. The calls are words filed in the database; no cut-off is given here.

What was measured:
Cryptococcus neoformans [1] = assay: Antifungal activity against Cryptococcus neoformans H99 measured after 24 to 72 hrs; assay type: functional; conditions: var grubii H99
In short: (§1)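 Modified CLSI broth microdilution with inoculum per M27A3. Compounds were serially diluted 32 to 0.03 μg/mL. Media: C. neoformans in HEPES-buffered YNB without amino acids (pH 7.0, 2% glucose); Candida strains in YNB without ammonium sulfate or amino acids plus 1% asparagine (pH 7.0, 2% glucose); A. fumigatus in RPMI (pH 7.0, 2% glucose).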

Cryptococcus neoformans [2] = assay: Fungicidal activity against Cryptococcus neoformans H99 measured after 6 hrs by time-kill assay; assay type: functional, var grubii H99
In short: (§2)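 Overnight C. neoformans washed in PBS and resuspended in HEPES-buffered YNB, pH 7.4. 2 × 10⁴ cells exposed to a range of drug concentrations in 10 mL with 0.5% DMSO final, at 37°C, 5% CO₂, shaking at 200 rpm. Aliquots sampled over 96 h, diluted and plated on YPD; CFU counted after 48 h at 30°C.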

A549 = assay: Cytotoxicity against human A549 cells after 24 to 48 hrs by MTT assay; assay type: functional; conditions: read-out: LD50 (the source's name)
In short: (§3)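 A549 and HepG2 kept in DMEM with 10% FBS and 1% pen-strep. At passage 7, seeded at 10⁵ cells/well and allowed to adhere 14 h. Compound added at 0.03–128 μg/mL, untreated wells as controls. Incubation 37°C, 5% CO₂ for 24 or 48 h. MTT (5 mg/mL in PBS) added for 4 h, formazan dissolved in DMSO, OD570.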

HepG2 = assay: Cytotoxicity against human HepG2 cells after 24 to 48 hrs by MTT assay; assay type: functional; conditions: read-out: LD50 (the source's name); in short: as §3
[3] = Selectivity index, ratio of LD50 for human A549 cells to MIC80 for Cryptococcus neoformans H99; assay type: toxicity; conditions: read-out: Selectivity Index
In short: (§4)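 SI = LD₅₀/MIC₈₀. Cytotoxicity: A549 or HepG2 cells (DMEM, 10% FBS, passage 7, 10⁵ cells/well) adhered 14 h, then exposed to 0.03–128 μg/mL for 24 or 48 h at 37°C, 5% CO₂; MTT 4 h, formazan dissolved in DMSO, read at 570 nm. MIC₈₀ against C. neoformans from broth microdilution in HEPES-buffered YNB, pH 7.0.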

[4] = Selectivity index, ratio of LD50 for human HepG2 cells to MIC80 for Cryptococcus neoformans H99; assay type: toxicity; conditions: read-out: Selectivity Index; in short: as §4
Cryptococcus neoformans [5] = assay: Antifungal activity against Cryptococcus neoformans H99 assessed as FICI in presence of fluconazole; assay type: functional, var grubii H99
In short: (§5)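 Checkerboard combination scored by fractional inhibitory concentration index. Acylhydrazone serially diluted 16 to 0.015 μg/mL (11 dilutions). Partner drug in seven dilutions: fluconazole 12 to 0.19 μg/mL, amphotericin B 5 to 0.078 μg/mL, caspofungin, itraconazole or voriconazole 8 to 0.007 μg/mL.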

Candida albicans [6] = assay: Antifungal activity against Candida albicans measured after 24 to 72 hrs; assay type: functional; in short: as §1
[Candida] auris [7] = Antifungal activity against Candida auris measured after 24 to 72 hrs; assay type: functional; conditions: Candidozyma auris; in short: as §1
Pichia kudriavzevii [8] = assay: Antifungal activity against Candida krusei measured after 24 to 72 hrs; assay type: functional
In short: (§6)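 MIC by modified CLSI broth microdilution. Candida strains grown in YNB without ammonium sulfate or amino acids with 1% asparagine, pH 7.0, 2% glucose. Inoculum per CLSI M27A3. Compound serially diluted 32 to 0.03 μg/mL. Incubation 37°C, 5% CO₂, 24–72 h, then OD450. MIC80 taken as the lowest concentration giving 80% growth inhibition versus untreated control.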

Pichia kudriavzevii [9] = assay: Antifungal activity against multi-drug resistant Candida krusei measured after 24 to 72 hrs; assay type: functional; in short: as §6
Candida parapsilosis [10] = assay: Antifungal activity against Candida parapsilosis measured after 24 to 72 hrs; assay type: functional; conditions: Lodderomyces parapsilosis; in short: as §1
Aspergillus fumigatus [11] = assay: Antifungal activity against Aspergillus fumigatus measured after 24 to 72 hrs; assay type: functional; in short: as §1
Candida albicans [12] = assay: Antifungal activity against Candida albicans assessed as FICI in presence of fluconazole; assay type: functional; in short: as §5
Pichia kudriavzevii [13] = assay: Antifungal activity against Candida krusei 6258 assessed as FICI in presence of fluconazole; assay type: functional; in short: as §5
[Candida] auris [14] = Antifungal activity against Candida auris assessed as FICI in presence of fluconazole; assay type: functional, Candidozyma auris; in short: as §5
Candida parapsilosis [15] = assay: Antifungal activity against Candida parapsilosis assessed as FICI in presence of fluconazole; assay type: functional; in short: as §5
Aspergillus fumigatus [16] = assay: Antifungal activity against Aspergillus fumigatus assessed as FICI in presence of fluconazole; assay type: functional; in short: as §5
Cryptococcus neoformans [17] = assay: Antifungal activity against Cryptococcus neoformans H99 assessed as FICI in presence of voriconazole; assay type: functional, var grubii H99; in short: as §5
Candida albicans [18] = assay: Antifungal activity against Candida albicans assessed as FICI in presence of voriconazole; assay type: functional; in short: as §5
Pichia kudriavzevii [19] = assay: Antifungal activity against fluconazole-resistant Candida krusei assessed as FICI in presence of voriconazole; assay type: functional
In short: (§7)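 Checkerboard in 96-well plate. Test compound diluted 16 to 0.015 μg/mL (11 dilutions) against the partner drug in seven dilutions: fluconazole 12 to 0.19 μg/mL, caspofungin, itraconazole or voriconazole 8 to 0.007 μg/mL. Fractional inhibitory concentration index (FICI) calculated from the combinations.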

Pichia kudriavzevii [20] = assay: Antifungal activity against Candida krusei 6258 assessed as FICI in presence of voriconazole; assay type: functional; in short: as §5
[Candida] auris [21] = Antifungal activity against Candida auris assessed as FICI in presence of voriconazole; assay type: functional, Candidozyma auris; in short: as §5
Candida parapsilosis [22] = assay: Antifungal activity against Candida parapsilosis assessed as FICI in presence of voriconazole; assay type: functional; in short: as §5
Aspergillus fumigatus [23] = assay: Antifungal activity against Aspergillus fumigatus assessed as FICI in presence of voriconazole; assay type: functional; in short: as §5
Cryptococcus neoformans [24] = assay: Antifungal activity against Cryptococcus neoformans H99 assessed as FICI in presence of itraconazole; assay type: functional, var grubii H99; in short: as §5
Candida albicans [25] = assay: Antifungal activity against Candida albicans assessed as FICI in presence of itraconazole; assay type: functional; in short: as §5
Pichia kudriavzevii [26] = assay: Antifungal activity against fluconazole-resistant Candida krusei assessed as FICI in presence of itraconazole; assay type: functional; in short: as §7
Pichia kudriavzevii [27] = assay: Antifungal activity against Candida krusei 6258 assessed as FICI in presence of itraconazole; assay type: functional; in short: as §5
[Candida] auris [28] = Antifungal activity against Candida auris assessed as FICI in presence of itraconazole; assay type: functional, Candidozyma auris; in short: as §5
Candida parapsilosis [29] = assay: Antifungal activity against Candida parapsilosis assessed as FICI in presence of itraconazole; assay type: functional; in short: as §5
Aspergillus fumigatus [30] = assay: Antifungal activity against Aspergillus fumigatus assessed as FICI in presence of itraconazole; assay type: functional; in short: as §5
Candida albicans [31] = assay: Antifungal activity against Candida albicans assessed as FICI in presence of caspofungin; assay type: functional; in short: as §5
Pichia kudriavzevii [32] = assay: Antifungal activity against fluconazole-resistant Candida krusei assessed as FICI in presence of caspofungin; assay type: functional; in short: as §7
Pichia kudriavzevii [33] = assay: Antifungal activity against Candida krusei 6258 assessed as FICI in presence of caspofungin; assay type: functional; in short: as §5
[Candida] auris [34] = Antifungal activity against Candida auris assessed as FICI in presence of caspofungin; assay type: functional, Candidozyma auris; in short: as §5
Candida parapsilosis [35] = assay: Antifungal activity against Candida parapsilosis assessed as FICI in presence of caspofungin; assay type: functional; in short: as §5
Cryptococcus neoformans [36] = assay: Antifungal activity against Cryptococcus neoformans H99 assessed as FICI in presence of amphotericin B; assay type: functional, var grubii H99; in short: as §5
Cryptococcus neoformans [37] = assay: Fungicidal activity against Cryptococcus neoformans H99 measured up to 96 hrs by time-kill assay; assay type: functional, organism-based; conditions: var grubii H99; in short: as §2
Cryptococcus neoformans [38] = assay: Antifungal activity against Cryptococcus neoformans H99 infected in CBA/J mouse assessed as increase in survival at 1.2 mg/kg, ip; assay type: functional, organism-based; conditions: var grubii H99

O=C(N/N=C/c1cc(Cl)cc(Cl)c1O)c1ccc(Br)c(Br)c1
MIC80 (Cryptococcus neoformans [1]): 0.03 µg/mL (≈ 0.0642 µM) | MFC100 (Cryptococcus neoformans [2]): 1 µg/mL (≈ 2.14 µM) | CC50 (A549): 32 µg/mL (≈ 68.5 µM) | CC50 (HepG2): 32 µg/mL (≈ 68.5 µM) | selectivity ratio [3]: 1070 | selectivity ratio [4]: 1070 | fractional inhibitory concentration index (FICI) (Cryptococcus neoformans [5]): 0.237 | MIC80 (Candida albicans [6]): 2 µg/mL (≈ 4.28 µM) | MIC80 ([Candida] auris [7]): 0.5 µg/mL (≈ 1.07 µM) | MIC80 (Pichia kudriavzevii [8]): 0.25 µg/mL (≈ 0.535 µM) | MIC80 (Pichia kudriavzevii [9]): 0.25 µg/mL (≈ 0.535 µM) | MIC80 (Candida parapsilosis [10]): 1 µg/mL (≈ 2.14 µM) | MIC80 (Aspergillus fumigatus [11]): 8 µg/mL (≈ 17.1 µM) | fractional inhibitory concentration index (FICI) (Candida albicans [12]): 0.252 | fractional inhibitory concentration index (FICI) (Pichia kudriavzevii [13]): 0.25 | fractional inhibitory concentration index (FICI) ([Candida] auris [14]): 0.5 | fractional inhibitory concentration index (FICI) (Candida parapsilosis [15]): 0.258 | fractional inhibitory concentration index (FICI) (Aspergillus fumigatus [16]): 2 | fractional inhibitory concentration index (FICI) (Cryptococcus neoformans [17]): 0.247 | fractional inhibitory concentration index (FICI) (Candida albicans [18]): 0.077 | fractional inhibitory concentration index (FICI) (Pichia kudriavzevii [19]): 1.03 | fractional inhibitory concentration index (FICI) (Pichia kudriavzevii [20]): 0.56 | fractional inhibitory concentration index (FICI) ([Candida] auris [21]): 0.5 | fractional inhibitory concentration index (FICI) (Candida parapsilosis [22]): 1.5 | fractional inhibitory concentration index (FICI) (Aspergillus fumigatus [23]): 1.031 | fractional inhibitory concentration index (FICI) (Cryptococcus neoformans [24]): 0.247 | fractional inhibitory concentration index (FICI) (Candida albicans [25]): 0.091 | fractional inhibitory concentration index (FICI) (Pichia kudriavzevii [26]): 1.24 | fractional inhibitory concentration index (FICI) (Pichia kudriavzevii [27]): 0.53 | fractional inhibitory concentration index (FICI) ([Candida] auris [28]): 1.12 | fractional inhibitory concentration index (FICI) (Candida parapsilosis [29]): 1.25 | fractional inhibitory concentration index (FICI) (Aspergillus fumigatus [30]): 1.008 | fractional inhibitory concentration index (FICI) (Candida albicans [31]): 1 | fractional inhibitory concentration index (FICI) (Pichia kudriavzevii [32]): 1.004 | fractional inhibitory concentration index (FICI) (Pichia kudriavzevii [33]): 1.001 | fractional inhibitory concentration index (FICI) ([Candida] auris [34]): 0.5 | fractional inhibitory concentration index (FICI) (Candida parapsilosis [35]): 0.501 | fractional inhibitory concentration index (FICI) (Cryptococcus neoformans [36]): 0.247 | Activity (Cryptococcus neoformans [37]): Dose-dependent effect

O=C(N/N=C/c1cc(Br)cc(Br)c1O)c1ccc(Br)cc1
Activity (Cryptococcus neoformans [38]): Active
